Test results: ChEMBL document CHEMBL4699666, “Cyclic Peptidyl Inhibitors against CAL/CFTR Interaction for Treatment of Cystic Fibrosis” (J Med Chem, 2020)
Values belong to the molecule of their own block, whether it stands above or below them. Activity calls are given as the source filed them. The rule behind the calls is not given here. Positions of bridges follow the written chain, without caps; N, C: chain ends. Non-standard residues stand in square brackets, D forms with d. Residues, ends and D or L forms follow the SMILES beside them. *: point of attachment. 1Nal = N[C@@H](Cc1cccc2ccccc12)C(=O)O; 2Nal = N[C@@H](Cc1ccc2ccccc2c1)C(=O)O; Bta = N[C@@H](Cc1csc2ccccc12)C(=O)O; Pen = CC(C)(S)[C@H](N)C(=O)O; Tle = CC(C)(C)[C@H](N)C(=O)O; Nicotinoyl = O=C(c1cccnc1)*

Columns and labels:
[1] = biological target: T1, Golgi-associated PDZ and coiled-coil motif-containing protein (Homo sapiens, UniProt Q9HD26); assay: Binding affinity to C-terminal His6 tagged CAL PDZ domain (unknown origin) expressed in Escherichia coli BL21 incubated for 1 hr using FAM-22 probe by fluorescence polarization based competition assay
[2] = Drug uptake in human HeLa cells at 5 uM incubated for 2 hrs by flow cytometry relative to CPP9; assay type: ADME, cell-based
Summary of the method: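 Naphthofluorescein-labelled cyclic peptides (5 μM final, 0.5% DMSO, in DMEM with 10% FBS) were applied to HeLa cells, seeded the day before at 15 × 10^4 per well, for 2 h at 37 °C. Cells were washed with cold DPBS, trypsinized and analysed by flow cytometry. Mean fluorescence was expressed as % of CPP9; n = 3.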

[3] = biological target: T1, Golgi-associated PDZ and coiled-coil motif-containing protein; assay: Binding affinity to C-terminal His6 tagged CAL PDZ domain (unknown origin) expressed in Escherichia coli BL21 incubated for 1 hr using FAM-ANSRWPTSII-OH probe by fluorescence polarization based competition assay
[4] = biological target: T2, Na(+)/H(+) exchange regulatory cofactor NHE-RF2 (Homo sapiens, UniProt Q15599); assay: Binding affinity to NHERF2 PDZ1 domain (unknown origin) expressed in Escherichia coli BL21 incubated for 1 hr by fluorescence polarization based competition assay
Summary of the method: (§1)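 CAL, NHERF1 and NHERF2 PDZ domains carried a C-terminal His6 tag, were expressed in E. coli BL21 (0.1 mM IPTG, 16 h at 18 °C) and purified on Ni-NTA. For direct binding, 50 nM fluorescein-labelled peptide was titrated with PDZ protein (0–2.5 μM CAL; 0–25 μM NHERF1/2) in PBS pH 7.4 with 0.01% Triton X-100 and 2 mM TCEP for 1 h at room temperature. Fluorescence polarization gave KD; n = 3.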

[5] = biological target: T1, Golgi-associated PDZ and coiled-coil motif-containing protein; assay: Binding affinity to C-terminal His6 tagged CAL PDZ domain (unknown origin) expressed in Escherichia coli BL21 incubated for 1 hr by fluorescence polarization assay
[6] = biological target: T2, Na(+)/H(+) exchange regulatory cofactor NHE-RF2; assay: Binding affinity to NHERF2 PDZ2 domain (unknown origin) expressed in Escherichia coli BL21 incubated for 1 hr by fluorescence polarization based competition assay
[7] = biological target: T3, Na(+)/H(+) exchange regulatory cofactor NHE-RF1 (Homo sapiens, UniProt O14745); assay: Binding affinity to NHERF1 PDZ1 domain (unknown origin) expressed in Escherichia coli BL21 incubated for 1 hr by fluorescence polarization based competition assay; summary of the method: as §1
T3 sequence (O14745 whole entry): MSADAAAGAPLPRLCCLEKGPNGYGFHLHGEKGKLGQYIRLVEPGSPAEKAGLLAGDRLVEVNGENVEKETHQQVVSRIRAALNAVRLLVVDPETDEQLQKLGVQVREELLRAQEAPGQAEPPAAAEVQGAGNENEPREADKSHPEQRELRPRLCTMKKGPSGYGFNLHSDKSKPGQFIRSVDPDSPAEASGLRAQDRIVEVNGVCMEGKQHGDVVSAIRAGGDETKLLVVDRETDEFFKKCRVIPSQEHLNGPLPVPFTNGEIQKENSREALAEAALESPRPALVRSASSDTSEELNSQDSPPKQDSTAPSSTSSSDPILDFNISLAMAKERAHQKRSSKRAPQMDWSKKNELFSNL

[8] = tested on: Epithelial cell; assay: Inhibition of CAL and CFTR F508del mutant interaction in human CF-HBE cells isolated from patient with F508del mutation assessed as increase in short-circuit current at 100 nM incubated for 24 hrs in presence of 5 uM VX-809 by relative to VX-809 alone; assay type: cell-based; details: time 2.0 hrs, in the assay text read “incubated for 2 hrs” for “incubated for 24 hrs”
Summary of the method: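 Primary F508del-homozygous bronchial epithelia from one donor, grown at air/liquid interface, were treated with 5 μM VX-809 for 48 h, then with 100 nM peptide for 2 h. Short-circuit current was measured in an Ussing chamber and scaled to VX-809 alone (100%). Results are 2–3 replicates per condition.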

T2 sequence (Q15599 whole entry, the tested form may be a part): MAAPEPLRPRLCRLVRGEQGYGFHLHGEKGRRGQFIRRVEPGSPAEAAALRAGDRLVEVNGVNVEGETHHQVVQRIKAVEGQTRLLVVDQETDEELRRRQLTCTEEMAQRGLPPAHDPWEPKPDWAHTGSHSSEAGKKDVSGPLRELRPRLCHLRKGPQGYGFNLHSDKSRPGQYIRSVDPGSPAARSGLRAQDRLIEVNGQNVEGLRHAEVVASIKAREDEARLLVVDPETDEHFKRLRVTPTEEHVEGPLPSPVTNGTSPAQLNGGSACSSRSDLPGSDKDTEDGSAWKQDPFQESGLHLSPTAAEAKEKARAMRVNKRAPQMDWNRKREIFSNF

SMILES: CC(=O)N[C@@H](CS)C(=O)N[C@@H](CCCNC(=N)N)C(=O)N[C@@H](CCCNC(=N)N)C(=O)N[C@@H](CCCNC(=N)N)C(=O)N[C@@H](Cc1ccccc1)C(=O)N[C@@H](Cc1cccc2ccccc12)C(=O)N[C@@H](CCC(N)=O)C(=O)N[C@@H](CS)C(=O)N[C@H](C(=O)N[C@@H](CCCNC(=N)N)C(=O)N[C@H](C(=O)O)C(C)(C)C)[C@@H](C)O (Ac-CRRRF[1Nal]QCTR[Tle]-OH)
IC50 [1]: 1800 nM

SMILES: CC(=O)N[C@@H](CS)C(=O)N[C@H](CCCNC(=N)N)C(=O)N[C@@H](CCCNC(=N)N)C(=O)N[C@@H](CCCNC(=N)N)C(=O)N[C@@H](Cc1ccc2ccccc2c1)C(=O)N[C@@H](Cc1csc2ccccc12)C(=O)N[C@H](C(=O)N[C@H](C(=O)N[C@H](C(=O)N[C@@H](CCCNC(=N)N)C(=O)N[C@H](C(=O)O)C(C)(C)C)[C@@H](C)O)C(C)(C)C)C(C)(C)S (Ac-C[dR]RR[2Nal][Bta][Pen][Tle]TR[Tle]-OH)
IC50 [1]: 240 nM
Drug uptake [2]: 518%

SMILES: CC(=O)N[C@@H](CCCNC(=N)N)C(=O)N[C@@H](CCCNC(=N)N)C(=O)N[C@@H](Cc1ccccc1)C(=O)N[C@@H](Cc1c[nH]c2ccccc12)C(=O)N[C@@H](CCC(N)=O)C(=O)N[C@@H](CS)C(=O)N[C@H](C(=O)N[C@@H](CCCCNC(=N)N)C(=O)N[C@H](C(=O)O)C(C)(C)C)[C@@H](C)O
IC50 [3]: 2400 nM

SMILES: CC(=O)N[C@@H](CCCNC(=N)N)C(=O)N[C@@H](CCCNC(=N)N)C(=O)N[C@@H](Cc1ccccc1)C(=O)N[C@@H](Cc1c[nH]c2ccccc12)C(=O)N[C@H](CS)C(=O)N[C@@H](CS)C(=O)N[C@H](C(=O)N[C@@H](CCCNC(=N)N)C(=O)N[C@H](C(=O)O)C(C)(C)C)[C@@H](C)O (Ac-RRFW[dC]CTR[Tle]-OH)
IC50 [3]: 10000 nM

SMILES: CC(=O)N[C@@H](CS)C(=O)N[C@H](CCCNC(=N)N)C(=O)N[C@@H](CCCNC(=N)N)C(=O)N[C@@H](CCCNC(=N)N)C(=O)N[C@@H](Cc1ccc2ccccc2c1)C(=O)N[C@@H](Cc1c[nH]c2ccccc12)C(=O)N[C@H](C(=O)N[C@H](C(=O)N[C@H](C(=O)N[C@@H](CCCNC(=N)N)C(=O)N[C@H](C(=O)O)C(C)(C)C)[C@@H](C)O)C(C)(C)C)C(C)(C)S (Ac-C[dR]RR[2Nal]W[Pen][Tle]TR[Tle]-OH)
Drug uptake [2]: 92%

SMILES: CC(=O)N[C@@H](CCCNC(=N)N)C(=O)N[C@@H](CCCNC(=N)N)C(=O)N[C@@H](Cc1ccccc1)C(=O)N[C@@H](Cc1c[nH]c2ccccc12)C(=O)N[C@@H](CCC(N)=O)C(=O)N[C@@H](CS)C(=O)N[C@H](C(=O)N[C@@H](CCCCNC(=O)c1cccnc1)C(=O)N[C@H](C(=O)O)C(C)(C)C)[C@@H](C)O (Ac-RRFWQCTK(Nicotinoyl)[Tle]-OH)
IC50 [3]: 2200 nM

SMILES: C[C@@H](O)[C@H](NC(=O)[C@@H](NC(=O)[C@@H]1CCCCN1C(=O)[C@H](Cc1csc2ccccc12)NC(=O)[C@H](Cc1ccc2ccccc2c1)NC(=O)[C@H](CCCNC(=N)N)NC(=O)[C@H](CCCNC(=N)N)NC(=O)[C@@H](CCCNC(=N)N)NC(=O)[C@H](CS)NC(=O)COCCOCCNC(=S)Nc1ccc2c(c1)C(=O)OC21c2ccc(O)cc2Oc2cc(O)ccc21)C(C)(C)S)C(=O)N[C@@H](CCCNC(=N)N)C(=O)N[C@H](C(=O)O)C(C)(C)C
Kd [4]: 1370 nM
Kd [5]: 6 nM
Kd [6]: 7480 nM
Kd [7]: 780 nM

SMILES: CC(=O)N[C@@H](CS)C(=O)N[C@H](CCCNC(=N)N)C(=O)N[C@@H](CCCNC(=N)N)C(=O)N[C@@H](CCCNC(=N)N)C(=O)N[C@@H](Cc1ccc2ccccc2c1)C(=O)N[C@@H](Cc1csc2ccccc12)C(=O)N1CCC[C@H]1C(=O)N[C@H](C(=O)N[C@H](C(=O)N[C@@H](CCCNC(=N)N)C(=O)N[C@H](C(=O)O)C(C)(C)C)[C@@H](C)O)C(C)(C)S (Ac-C[dR]RR[2Nal][Bta]P[Pen]TR[Tle]-OH)
Drug uptake [2]: 36%

SMILES: CC(=O)N[C@H]1CSSC(C)(C)[C@@H](C(=O)N[C@H](C(=O)N[C@H](C(=O)N[C@@H](CCCNC(=N)N)C(=O)N[C@H](C(=O)O)C(C)(C)C)[C@@H](C)O)C(C)(C)C)NC(=O)[C@H](Cc2csc3ccccc23)NC(=O)[C@H](Cc2ccc3ccccc3c2)NC(=O)[C@H](CCCNC(=N)N)NC(=O)[C@H](CCCNC(=N)N)NC(=O)[C@@H](CCCNC(=N)N)NC1=O (Ac-C[dR]RR[2Nal][Bta][Pen][Tle]TR[Tle]-OH; disulfide 1-7)
inhibition [8]: inactive

Now from value to molecule:

IC50 [1]: 170 nM
Drug uptake [2]: 28%
SMILES: CC(=O)N[C@@H](CS)C(=O)N[C@H](CCCNC(=N)N)C(=O)N[C@@H](CCCNC(=N)N)C(=O)N[C@@H](CCCNC(=N)N)C(=O)N[C@@H](Cc1ccc2ccccc2c1)C(=O)N[C@@H](Cc1c[nH]c2ccccc12)C(=O)N[C@@H](CCC(N)=O)C(=O)N[C@H](C(=O)N[C@H](C(=O)N[C@@H](CCCNC(=N)N)C(=O)N[C@H](C(=O)O)C(C)(C)C)[C@@H](C)O)C(C)(C)S (Ac-C[dR]RR[2Nal]WQ[Pen]TR[Tle]-OH)

Kd [4]: 6040 nM
Kd [5]: 87 nM
Kd [6]: 7660 nM
Kd [7]: 3970 nM
SMILES: C[C@@H](O)[C@H](NC(=O)[C@@H](NC(=O)[C@@H]1CCCN1C(=O)[C@H](Cc1csc2ccccc12)NC(=O)[C@H](Cc1ccc2ccccc2c1)NC(=O)[C@H](CCCNC(=N)N)NC(=O)[C@H](CCCNC(=N)N)NC(=O)[C@@H](CCCNC(=N)N)NC(=O)[C@H](CS)NC(=O)COCCOCCNC(=S)Nc1ccc2c(c1)C(=O)OC21c2ccc(O)cc2Oc2cc(O)ccc21)C(C)(C)S)C(=O)N[C@@H](CCCNC(=N)N)C(=O)N[C@H](C(=O)O)C(C)(C)C

Drug uptake [2]: 17%
SMILES: CC(=O)N[C@@H](CS)C(=O)N[C@@H](CCCNC(=N)N)C(=O)N[C@H](CCCNC(=N)N)C(=O)N[C@@H](CCCNC(=N)N)C(=O)N[C@@H](Cc1ccc2ccccc2c1)C(=O)N[C@@H](Cc1c[nH]c2ccccc12)C(=O)N[C@@H](CCC(N)=O)C(=O)N[C@H](C(=O)N[C@H](C(=O)N[C@@H](CCCNC(=N)N)C(=O)N[C@H](C(=O)O)C(C)(C)C)[C@@H](C)O)C(C)(C)S (Ac-CR[dR]R[2Nal]WQ[Pen]TR[Tle]-OH)

IC50 [1]: 150 nM
SMILES: CC(=O)N[C@@H](CS)C(=O)N[C@@H](CCCNC(=N)N)C(=O)N[C@@H](CCCNC(=N)N)C(=O)N[C@@H](CCCNC(=N)N)C(=O)N[C@@H](Cc1ccc2ccccc2c1)C(=O)N[C@@H](Cc1c[nH]c2ccccc12)C(=O)N[C@@H](CCC(N)=O)C(=O)N[C@H](C(=O)N[C@H](C(=O)N[C@@H](CCCNC(=N)N)C(=O)N[C@H](C(=O)O)C(C)(C)C)[C@@H](C)O)C(C)(C)S (Ac-CRRR[2Nal]WQ[Pen]TR[Tle]-OH)

Drug uptake [2]: 23%
SMILES: CC(=O)N[C@@H](CS)C(=O)N[C@H](CCCNC(=N)N)C(=O)N[C@H](CCCNC(=N)N)C(=O)N[C@@H](CCCNC(=N)N)C(=O)N[C@@H](Cc1ccc2ccccc2c1)C(=O)N[C@@H](Cc1c[nH]c2ccccc12)C(=O)N[C@@H](CCC(N)=O)C(=O)N[C@H](C(=O)N[C@H](C(=O)N[C@@H](CCCNC(=N)N)C(=O)N[C@H](C(=O)O)C(C)(C)C)[C@@H](C)O)C(C)(C)S (Ac-C[dR][dR]R[2Nal]WQ[Pen]TR[Tle]-OH)

Kd [4]: 1870 nM
Kd [5]: 113 nM
Kd [6]: 4070 nM
Kd [7]: 1640 nM
SMILES: C[C@@H](O)[C@H](NC(=O)[C@@H](NC(=O)[C@H](CCC(N)=O)NC(=O)[C@H](Cc1c[nH]c2ccccc12)NC(=O)[C@H](Cc1ccc2ccccc2c1)NC(=O)[C@H](CCCNC(=N)N)NC(=O)[C@H](CCCNC(=N)N)NC(=O)[C@@H](CCCNC(=N)N)NC(=O)[C@H](CS)NC(=O)CCNC(=S)Nc1ccc(-c2c3ccc(=O)cc-3oc3cc(O)ccc23)c(C(=O)O)c1)C(C)(C)S)C(=O)N[C@@H](CCCNC(=N)N)C(=O)N[C@H](C(=O)O)C(C)(C)C

IC50 [1]: 150 nM
SMILES: CC(=O)N[C@@H](CS)C(=O)N[C@@H](CCCNC(=N)N)C(=O)N[C@@H](CCCNC(=N)N)C(=O)N[C@@H](CCCNC(=N)N)C(=O)N[C@@H](Cc1cccc2ccccc12)C(=O)N[C@@H](Cc1c[nH]c2ccccc12)C(=O)N[C@@H](CCC(N)=O)C(=O)N[C@H](C(=O)N[C@H](C(=O)N[C@@H](CCCNC(=N)N)C(=O)N[C@H](C(=O)O)C(C)(C)C)[C@@H](C)O)C(C)(C)S (Ac-CRRR[1Nal]WQ[Pen]TR[Tle]-OH)
